Results from different studies.
Each line is one published result; the experiments were not run side by side.
Target: Muscarinic acetylcholine receptor M1 (CHRM1, Homo sapiens, UniProt P11229)
Concentration: 10 µM
One construct used (P11229 1-460): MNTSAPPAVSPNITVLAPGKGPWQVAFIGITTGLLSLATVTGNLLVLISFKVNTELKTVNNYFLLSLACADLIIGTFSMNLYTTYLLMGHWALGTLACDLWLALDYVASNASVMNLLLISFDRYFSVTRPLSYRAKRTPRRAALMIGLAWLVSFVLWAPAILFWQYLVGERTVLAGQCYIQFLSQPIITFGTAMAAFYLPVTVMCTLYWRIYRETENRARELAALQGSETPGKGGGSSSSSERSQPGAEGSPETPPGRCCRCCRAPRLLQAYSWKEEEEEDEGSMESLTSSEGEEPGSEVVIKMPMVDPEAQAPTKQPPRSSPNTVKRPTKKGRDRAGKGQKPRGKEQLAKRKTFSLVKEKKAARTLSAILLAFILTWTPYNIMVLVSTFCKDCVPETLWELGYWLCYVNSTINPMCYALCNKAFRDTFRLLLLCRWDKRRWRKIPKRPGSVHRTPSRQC

| SMILES | assay | inhibition [%] |
| --- | --- | --- |
| CCN(CC)CCCC[C@H](NC(=O)[C@H](CC(C)C)NC(=O)[C@H](C)NC(=O)[C@H](Cc1ccccc1)NC(=O)c1ccc(C(C)(C)C)cc1)C(=O)N[C@@H](CO)C(=O)OC | ligand displacement, radioligand | 1 |
| CN1CC[C@]2(C)c3cc(OC(=O)Nc4ccccc4)ccc3N(C)[C@H]12 | ligand displacement, radioligand | 0 |
| CS(=O)(=O)c1cc(C2(NC(=O)c3cncc4c3cnn4-c3ccc(F)cc3)CC2)ccn1 | cell-free assay | -14.8 |
| c1ccc(C(NCCNC(c2ccccc2)c2ccccc2)c2ccccc2)cc1 | cell-free assay | 21 |
| CC(C)N1CCC[C@H]1CNC(=O)c1cn(C2CCCC2)c(=O)c2c1c1ccccc1n2C | ligand displacement, radioligand | -1 |
| COc1ccc2cc(OCC3(C(=O)O)CN(C(=O)c4ccc(F)cc4)C3)ccc2c1 | ligand displacement | -0.03 |
| C[C@H](C(=O)N[C@H]1COc2ccccc2[C@@H]1S(C)(=O)=O)c1ccc(F)cc1 | cell-free assay | -7 |
| Clc1ccc2c(C3CCN(CCc4c[nH]c5ccccc45)CC3)c[nH]c2c1 | ligand displacement, radioligand | 31 |
| COCc1c(-c2cc3cc(C)cc(OC)c3s2)c2c(N)ncnn2c1CN1CCNC(=O)C1 | ligand displacement, radioligand | 6 |
